# From ChEMBL document CHEMBL1123309, “Esters and lactones of phenolic amino carboxylic acids: prodrugs for iron chelation” (J Med Chem, 1986)
# Values joined by “and” are separate entries in the source; they are usually repeats but may differ in a detail not shown here. Equal entries are not always repeated.
# Legend:
# Rattus norvegicus [1] = experiment: Percent change in iron levels was determined in urine using iron overload rat model where the route of administration is Intraperitoneal; format: functional
# Rattus norvegicus [2] = experiment: Percent change in iron levels was determined in feces using iron overload rat model where the route of administration is Intraperitoneal; format: functional
# Rattus norvegicus [3] = experiment: Percent change in iron levels was determined in feces using iron overload rat model where the route of administration is Peroral; format: functional
# [4] = Compound was evaluated for lethal dose after intraperitoneal administration using iron overload rat model; format: toxicity, organism-based; conditions: in vivo, ip
# Rattus norvegicus [5] = experiment: Percent change in iron levels was determined in urine using iron overload rat model where the route of administration is Peroral; format: functional
# Mus musculus [6] = experiment: BDF1 male mice were administered reduced to 100 mg/kg on day 4 intraperitoneally and percent change in iron levels was determined in Urine; format: functional; conditions: route oral, in the assay text read “orally” for “intraperitoneally”
# Procedure, shortened: (§1)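 Male BDF1 mice made iron-overloaded by transfusion of washed, heat-treated (50 °C, 30 min) canine red cells. Dosing began 2 days after the last transfusion, once daily for 7 days, in distilled water or 2% Polysorbate 80 suspension. Daily group urine was collected. Pooled feces were digested in 1 N HCl (90 °C, 30 min). Liver and spleen were homogenized in saline. Iron was measured by atomic absorption and expressed as % change vs transfused controls.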
# Mus musculus [7] = experiment: BDF1 male mice were administered reduced to 100 mg/kg on day 4 intraperitoneally and percent change in iron levels was determined in Spleen; format: functional; conditions: route oral, in the assay text read “orally” for “intraperitoneally”; procedure, shortened: as §1
# Mus musculus [8] = experiment: BDF1 male mice were administered with 200 mg/kg intraperitoneally and number of survivors was determined out of 10 tested; format: functional; conditions: route intraperitoneal, 200 mg/kg
# Procedure, shortened: (§2)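 Male BDF1 mice were iron-loaded by transfusion of canine red cells. The cells were heparinised, washed twice in isotonic saline and heated at 50 °C for 30 min. Dosing started two days after the last transfusion, once daily for 7 consecutive days. Compounds were given in distilled water or as a fine aqueous suspension with Polysorbate 80 (2% final). Toxic signs were recorded daily and survivors counted per group.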
# Mus musculus [9] = experiment: BDF1 male mice were administered with 200 mg/kg intraperitoneally and percent change in iron levels was determined in Spleen; format: functional; conditions: route intraperitoneal; procedure, shortened: as §1
# Mus musculus [10] = experiment: BDF1 male mice were administered with 200 mg/kg intraperitoneally and percent change in iron levels was determined in Urine; format: functional; conditions: route intraperitoneal; procedure, shortened: as §1
# Mus musculus [11] = experiment: BDF1 male mice were administered reduced to 100 mg/kg on day 4 intraperitoneally and percent change in iron levels was determined in Feces; format: functional; conditions: route oral, in the assay text read “orally” for “intraperitoneally”; procedure, shortened: as §1
# Mus musculus [12] = experiment: BDF1 male mice were administered with 200 mg/kg intraperitoneally and percent change in iron levels was determined in Feces; format: functional; conditions: route intraperitoneal; procedure, shortened: as §1
# Mus musculus [13] = experiment: BDF1 male mice were administered reduced to 100 mg/kg on day 4 intraperitoneally and percent change in iron levels was determined in Liver; format: functional; conditions: route oral, in the assay text read “orally” for “intraperitoneally”; procedure, shortened: as §1
# Mus musculus [14] = experiment: BDF1 male mice were administered with 200 mg/kg orally and percent change in iron levels was determined in Feces; format: functional; conditions: route oral; procedure, shortened: as §1
# Mus musculus [15] = experiment: BDF1 male mice were administered with the compound and number of survivors was determined out of 10 tested at a dose 400 mg/kg peroral; format: functional; conditions: route oral; procedure, shortened: as §2
# Mus musculus [16] = experiment: BDF1 male mice were administered with 50 mg/kg orally and percent change in iron levels was determined in spleen; format: functional; conditions: dose 375 mg/kg; route intraperitoneal; in the assay text read “375 mg/kg intraperitoneally” for “50 mg/kg orally”
# Mus musculus [17] = experiment: BDF1 male mice were administered with 200 mg/kg orally and percent change in iron levels was determined in Urine; format: functional; conditions: route oral; procedure, shortened: as §1
# Mus musculus [18] = experiment: BDF1 male mice were administered with 200 mg/kg orally and percent change in iron levels was determined in Liver; format: functional; conditions: route oral; procedure, shortened: as §1
# Mus musculus [19] = experiment: BDF1 male mice were administered with 200 mg/kg orally and percent change in iron levels was determined in spleen; format: functional; conditions: route oral; procedure, shortened: as §1
# Mus musculus [20] = experiment: BDF1 male mice were administered with the compound and number of survivors was determined out of 10 tested at a dose 375 mg/kg intraperitoneal
# Mus musculus [21] = experiment: BDF1 male mice were administered with 25 mg/kg orally and percent change in iron levels was determined in spleen; format: functional; conditions: dose 200 mg/kg; route intraperitoneal; in the assay text read “200 mg/kg intraperitoneally” for “25 mg/kg orally”
# Mus musculus [22] = experiment: BDF1 male mice were administered with 100 mg/kg orally and percent change in iron levels was determined in spleen; format: functional; conditions: dose 400 mg/kg; route oral; in the assay text read “400 mg/kg” for “100 mg/kg”; procedure, shortened: as §1
# Mus musculus [23] = experiment: BDF1 male mice were administered with the compound and number of survivors was determined out of 10 tested at a dose 200 mg/kg peroral; format: functional; conditions: route oral; procedure, shortened: as §2
smiles,measurement,setting,value
COC(=O)C(NCCNC(C(=O)OC)c1ccccc1O)c1ccccc1O (stereo not drawn),Iron change,Rattus norvegicus [1],188%
same,Iron change,Rattus norvegicus [2],104%
same,Iron change,Rattus norvegicus [3],89%
same,LD50,[4],≥ 800 mg/kg
same,Iron change,Rattus norvegicus [5],115%
O=C(O)CN(CCN(CC(=O)O)Cc1ccccc1O)Cc1ccccc1O,Iron change,Rattus norvegicus [1],196%
same,Iron change,Rattus norvegicus [2],195%
same,Iron change,Mus musculus [6],14%
same,Iron change,Mus musculus [7],-9%
same,Iron change,Rattus norvegicus [3],53%
same,No. of survivors,Mus musculus [8],10 and 9
same,Iron change,Mus musculus [9],-5%
same,LD50,[4],≥ 800 mg/kg
same,Iron change,Mus musculus [10],50%
same,Iron change,Mus musculus [11],-7%
same,Iron change,Mus musculus [12],38%
same,Iron change,Mus musculus [13],-3%
same,Iron change,Rattus norvegicus [5],40%
COC(=O)CN(CCN(CC(=O)OC)Cc1ccccc1OC(C)=O)Cc1ccccc1OC(C)=O [DIMETHYL ESTER],Iron change,Mus musculus [14],-41%
same,No. of survivors,Mus musculus [15],6
same,Iron change,Mus musculus [16],-5%
same,Iron change,Mus musculus [17],138%
same,Iron change,Mus musculus [18],-40%
same,Iron change,Mus musculus [19],-13%
same,No. of survivors,Mus musculus [20],10
same,Iron change,Mus musculus [21],-22%
same,Iron change,Mus musculus [22],-46%
same,No. of survivors,Mus musculus [23],10
